This note sets out measurements from ChEMBL document CHEMBL1124344, “5-Piperazinylalkyl-2(3H)-oxazolones with neuroleptic activity” (J Med Chem, 1989).

Data set [1] concerns Mus musculus. The data set is described as follows: Inhibition of amphetamine-induced hypermobility in mice following p.o. administration. It counts as functional. Particulars: po. In outline:
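Compounds were given orally to male mice (gum arabic suspension, 10 mL/kg, fasted) in groups of five. Amphetamine 4 mg/kg ip followed 30 min later. After another 10 min, motility was recorded for 15 min with a photocell actophotometer. ED50, by probit analysis, is the dose giving 50% reduction against controls.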

Data set [2] relates to Mus musculus. Description: Inhibition of spontaneous motor activity in mice, by administering perorally. Type of data set: functional. Particulars: po. The essentials: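 Mice in groups of five were dosed orally with gum arabic suspensions at 10 mL/kg after an overnight fast, with a vehicle control group. Locomotion was counted for 10 min in a photocell activity cage, in at least two groups per dose. ED50, by probit analysis, is the dose giving 50% inhibition against controls.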

In data set [3] the test system is Rattus norvegicus. The data set is described as follows: Antagonistic activity against apomorphine-induced stereotypy in rats, by administering perorally at a dose of 50 mg/kg. Type of data set: functional. Particulars: route oral. The essentials: (§1)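 Male rats fasted overnight and given oral doses in arabic gum suspension (10 mL/kg) 1 h, or 1 and 5 h, before challenge. Apomorphine 3 mg/kg iv, with stereotypy observed 20 min later. ED50 is the dose inhibiting stereotypy in 50% of rats, per Janssen's method. Parenthetical entries give the maximal dose and percent activity.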

In data set [4] the test system is Rattus norvegicus. Description: Activity to evoke catalepsy in rats, by administering perorally at a dose of 50 mg/kg. Type of data set: functional. As to conditions: route oral. In outline: (§2)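 Rats fasted overnight and given oral doses in arabic gum suspension (10 mL/kg), 1 h before screening or 1 and 5 h before profile testing. Forelegs placed on a horizontal bar 7 cm high, three times at 5-min intervals. Immobility of at least 15 s counts as catalepsy. ED50 is the dose giving catalepsy in 50% of rats, by probit analysis. Parenthetical entries give the maximal dose and percent activity.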

Data set [5] can be described thus: Lethal dose in mice (LD50) following i.p. dosing. It counts as toxicity, organism-based. As to conditions: mouse, in vivo, ip. The essentials:
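Acute toxicity tested in mice by the intraperitoneal route. LD50 is the dose killing 50% of treated mice, computed by Finney probit analysis; values are approximate.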

In data set [6] the test system is Rattus norvegicus. The data set is described as follows: Activity to evoke catalepsy in rats, by administering perorally at a dose of 150 mg/kg. It counts as functional. Particulars: route oral. In outline:
as §2

Data set [7] has as its system Rattus norvegicus. The data set is described as follows: Antagonistic activity against apomorphine-induced stereotypy in rats, by administering perorally at a dose of 150 mg/kg. Type of data set: functional. Particulars: route oral. In outline: as §1
Data set [8] has as its system Rattus norvegicus. The data set is described as follows: Activity to evoke catalepsy in rats, by administering perorally at a dose of 20 mg/kg. As to conditions: route oral, read-out: Inhibition. It counts as functional. The essentials:
as §2

The test system of data set [9] is Mus musculus. The data set is described as follows: Antagonistic activity against amphetamine-induced Hypermobility in mice, by administering perorally at a dose of 20 mg/kg. As to conditions: route oral. Type of data set: functional. In outline: (§3)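 Male mice in groups of five, fasted overnight, given oral drug in arabic gum suspension (10 mL/kg) 1 or 5 h ahead. Amphetamine 4 mg/kg ip given 30 min after drug. Ten minutes later locomotion is recorded for 15 min in a photocell actophotometer. ED50 is 50% reduction versus control hypermotility, by probit analysis. Parenthetical entries give the maximal dose and percent activity.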

The subject of data set [10] is Rattus norvegicus. The data set is described as follows: Antagonistic activity against apomorphine-induced stereotypy in rats, by administering perorally at a dose of 20 mg/kg. Type of data set: functional. As to conditions: route oral. The essentials: as §1
In data set [11] the test system is Rattus norvegicus. Description: Antagonistic activity against apomorphine-induced stereotypy in rats, by administering perorally. Type of data set: functional. As to conditions: po. The essentials:
as §1

The subject of data set [12] is Rattus norvegicus. Description: Activity to evoke catalepsy in rats, by administering perorally. It counts as functional. As to conditions: po. In outline: as §2
Data set [13] deals with Rattus norvegicus. The data set is described as follows: Antagonistic activity against apomorphine-induced stereotypy in rats, by administering perorally at a dose of 100 mg/kg. Type of data set: functional. As to conditions: route oral. In outline: as §1
Data set [14] has as its system Rattus norvegicus. Description: Activity to evoke catalepsy in rats, by administering perorally at a dose of 100 mg/kg. It counts as functional. As to conditions: route oral, read-out: Inhibition. The essentials: as §2
The subject of data set [15] is Mus musculus. Description: Inhibition of spontaneous motor activity in mice, by administering perorally at a dose of 100 mg/kg. Particulars: route oral. It counts as functional. In outline: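 Mice fasted overnight, then dosed orally with compound (weighed as base) suspended in arabic gum, 10 mL/kg, with vehicle controls; 1 h pretreatment for screening tests, 1 or 5 h for others. Groups of five; locomotor activity counted 10 min in photocell activity cage, at least two groups per dose. ED50 = dose giving 50% inhibition versus controls, by probit analysis.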

Data set [16] deals with Mus musculus. Description: Antagonistic activity against amphetamine-induced Hypermobility in mice, by administering perorally at a dose of 100 mg/kg. It counts as functional. As to conditions: route oral. The essentials:
as §3

A word on the ED50: it is the dose that gives a 50% effect, or the effect in half of the subjects. High values mean a need for a large dose, low ones an effect at a small dose. The inhibition in vivo is the relative decrease from the control value, in per cent. The term LD50 denotes the dose at which mortality reaches 50%. A high value points to lower toxicity. In the case of `COc1cccc(N2CCN(CCc3oc(O)nc3-c3ccc(F)cc3)CC2)c1`, the 50% effective dose (ED50) is 7.6 mg/kg with Mus musculus [1] and 10.8 mg/kg in the data set with Mus musculus [2]. Besides, the inhibition in vivo at 50 mg/kg in the data set with Rattus norvegicus [3] is 0%; in the data set on Rattus norvegicus [4], 30%. Besides, in data set [5], the LD50 was 500 mg/kg.
As to `O=C(c1ccccc1)n1c(-c2ccc(F)cc2)c(CCN2CCN(c3ccccc3)CC2)oc1=O`, the ED50 is 9.3 mg/kg in the data set on Mus musculus [1] and 4 mg/kg in the data set with Mus musculus [2]. Also, the inhibition in vivo at 150 mg/kg is 0% in the data set on Rattus norvegicus [6] and 40% in the data set on Rattus norvegicus [7]. For the same compound, the LD50 in [5] was found to be 750 mg/kg.
As for `Oc1nc(-c2ccc(F)cc2)c(CCN2CCN(c3cccc(Cl)c3Cl)CC2)o1`, the percent of rats showing catalepsy at 20 mg/kg in the data set with Rattus norvegicus [8] was found to be 0%. In addition, it took a dose of 12.5 mg/kg to reach the 50% effect level in the data set on Mus musculus [2] (ED50). The inhibition in vivo at 20 mg/kg was found to be 69% in the data set on Mus musculus [9] and 0% in the data set with Rattus norvegicus [10]. The compound further registered a median lethal dose (LD50) in [5] of 90 mg/kg.
In the case of `Oc1nc(-c2ccccc2)c(CCN2CCN(c3ccccc3)CC2)o1`, the 50% effective dose (ED50) came to 200 mg/kg in the data set on Rattus norvegicus [11], 51 mg/kg in the data set on Mus musculus [1], 60 mg/kg in the data set on Mus musculus [2] and 63 mg/kg in the data set with Rattus norvegicus [12]. The LD50 in data set [5] is > 1000 mg/kg.
Take `CC(=O)n1c(-c2ccc(F)cc2)c(CCN2CCN(c3ccccc3)CC2)oc1=O`: the ED50 is 44 mg/kg in the data set with Rattus norvegicus [11], 4.7 mg/kg with Mus musculus [1], 2.7 mg/kg in the data set on Mus musculus [2] and 30.5 mg/kg in the data set on Rattus norvegicus [12]. For the same compound, in data set [5], the LD50 was 350 mg/kg.
For `Oc1nc(-c2ccc(Cl)cc2)c(CCN2CCN(c3ccccn3)CC2)o1`, the ED50 in the data set on Mus musculus [1] was 14.3 mg/kg; with Mus musculus [2] it was 14.1 mg/kg; with Rattus norvegicus [12] it was 47 mg/kg. Besides, the inhibition in vivo at 50 mg/kg with Rattus norvegicus [3] was 0%. In addition, the LD50 in [5] amounted to 375 mg/kg.
Compound `Oc1nc(-c2ccc(F)cc2)c(CCN2CCN(c3cccc(C(F)(F)F)c3)CC2)o1` yielded an inhibition in vivo at 100 mg/kg with Rattus norvegicus [13] of 0%. Moreover, the 50% effective dose (ED50) with Mus musculus [1] is 11.6 mg/kg; with Mus musculus [2], 16.9 mg/kg. Besides, in [5], the LD50 is > 1000 mg/kg. Also, the percent of rats showing catalepsy at 100 mg/kg in the data set on Rattus norvegicus [14] stood at 0%.
For `COc1ccccc1N1CCN(CCc2oc(=O)n(C(C)=O)c2-c2ccc(F)cc2)CC1`, the ED50 in the data set with Rattus norvegicus [11] was 14.5 mg/kg; in the data set with Mus musculus [1], 3.5 mg/kg; with Mus musculus [2], 4.3 mg/kg; in the data set on Rattus norvegicus [12] it was 30 mg/kg. In data set [5], this compound registered a median lethal dose (LD50) of 190 mg/kg.
Take `Oc1nc(-c2ccc(Cl)cc2)c(CN2CCN(c3ccccc3)CC2)o1`: the inhibition in vivo at 100 mg/kg was found to be 15% with Mus musculus [15], 0% in the data set on Rattus norvegicus [13] and 0% with Mus musculus [16]. The median lethal dose (LD50) in data set [5] was > 1000 mg/kg. In addition, in the data set on Rattus norvegicus [14], the percent of rats showing catalepsy at 100 mg/kg came to 0%.
Regarding `CC(=O)n1c(-c2ccc(F)cc2)c(CCN2CCN(c3cc(Cl)cc(Cl)c3)CC2)oc1=O`, the inhibition in vivo at 100 mg/kg with Rattus norvegicus [13] worked out at 10%. Also, the ED50 worked out at 2.7 mg/kg in the data set on Mus musculus [1] and 4.5 mg/kg with Mus musculus [2]. Further, the LD50 in data set [5] amounted to 1000 mg/kg. Moreover, the percent of rats showing catalepsy at 100 mg/kg in the data set on Rattus norvegicus [14] amounted to 0%.
For `Oc1nc(-c2ccc(F)cc2)c(CCN2CCN(c3cc(Br)cc(Br)c3)CC2)o1` the same measures were 0%, 5.4 mg/kg, 15 mg/kg, 1000 mg/kg and 0%.
Take `Cn1c(-c2ccc(F)cc2)c(CCN2CCN(c3ccccc3)CC2)oc1=O`: the results for the ED50 with Rattus norvegicus [11], in the data set on Mus musculus [1] and with Mus musculus [2] were 112 mg/kg, 21 mg/kg and 19.5 mg/kg, respectively. The compound further yielded an LD50 in data set [5] of 750 mg/kg. For the same compound, the percent of rats showing catalepsy at 100 mg/kg in the data set with Rattus norvegicus [14] came out at 0%.
As to `Oc1nc(-c2ccc(F)cc2)c(CCN2CCN(c3ccc(Cl)c(Cl)c3)CC2)o1`, the inhibition in vivo at 100 mg/kg in the data set with Mus musculus [15] came out at 21%; in the data set with Rattus norvegicus [13] it was 0%; in the data set on Mus musculus [16], 62%. In data set [5], this compound came in with an LD50 of 1000 mg/kg. In the data set with Rattus norvegicus [14], the percent of rats showing catalepsy at 100 mg/kg turned out to be 0%.
